Source: ChEMBL document CHEMBL1149144, “Structure-based design of potent retinoid X receptor alpha agonists” (J Med Chem, 2004)

Legend:
[1] = molecular target: T1, Retinoic acid receptor RXR-alpha (Homo sapiens, UniProt P19793); test: Effective concentration for Retinoid X receptor alpha activity in CV-1 cells; format: functional, cell-based
T1 sequence (P19793 whole entry): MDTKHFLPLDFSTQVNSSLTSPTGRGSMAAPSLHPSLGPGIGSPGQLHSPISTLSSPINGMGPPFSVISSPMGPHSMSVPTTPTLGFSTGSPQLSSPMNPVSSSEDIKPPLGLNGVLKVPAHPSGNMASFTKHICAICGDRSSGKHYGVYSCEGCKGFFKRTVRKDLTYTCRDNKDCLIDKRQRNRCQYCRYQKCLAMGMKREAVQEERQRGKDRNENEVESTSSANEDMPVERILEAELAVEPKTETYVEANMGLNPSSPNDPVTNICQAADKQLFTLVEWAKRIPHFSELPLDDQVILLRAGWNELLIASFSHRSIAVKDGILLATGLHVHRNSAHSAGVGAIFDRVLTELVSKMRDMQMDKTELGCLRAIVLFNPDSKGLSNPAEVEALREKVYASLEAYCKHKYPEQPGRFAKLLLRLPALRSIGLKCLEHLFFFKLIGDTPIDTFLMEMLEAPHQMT
In short: (§1)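 CV-1 monkey kidney cells transiently transfected with a full-length hRXRα expression vector (RXRα) or a GAL4-hRARα vector (RARα), each with an RXRα- or RARα-responsive reporter gene construct. Top concentration 10 µM; EC50 calculated from the reporter response.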

[2] = molecular target: T2, Retinoic acid receptor alpha (Homo sapiens, UniProt P10276); test: Binding affinity for retinoic acid receptor alpha (RARalpha), using 9-cis-[3H]-retinoic acid
T2 sequence (P10276 whole entry): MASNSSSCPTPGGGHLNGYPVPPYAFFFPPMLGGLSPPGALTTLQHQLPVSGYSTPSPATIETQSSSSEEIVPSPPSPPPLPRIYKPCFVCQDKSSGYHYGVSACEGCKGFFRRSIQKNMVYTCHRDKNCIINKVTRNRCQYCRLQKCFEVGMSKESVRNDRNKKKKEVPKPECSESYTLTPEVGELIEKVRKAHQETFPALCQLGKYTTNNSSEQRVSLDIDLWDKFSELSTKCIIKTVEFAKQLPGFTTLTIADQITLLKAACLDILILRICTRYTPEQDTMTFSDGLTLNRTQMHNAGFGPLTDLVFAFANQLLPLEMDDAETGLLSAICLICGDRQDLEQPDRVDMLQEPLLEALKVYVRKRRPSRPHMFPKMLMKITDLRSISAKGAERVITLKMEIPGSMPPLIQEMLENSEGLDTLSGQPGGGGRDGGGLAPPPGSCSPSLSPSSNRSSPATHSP
In short: (§2)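 Scintillation proximity binding assay; Ki from competition of 2.5 nM 9-cis-RA at RXRα and RARα, with test compound up to 10 µM.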

[3] = molecular target: T1, Retinoic acid receptor RXR-alpha; test: Binding affinity for retinoid X receptor alpha (RXRalpha), using 9-cis-[3H]-retinoic acid; in short: as §2
[4] = molecular target: T2, Retinoic acid receptor alpha; test: Effective concentration for Retinoic acid receptor alpha activity in CV-1 cells; format: functional, cell-based; in short: as §1
[5] = molecular target: T1, Retinoic acid receptor RXR-alpha; test: Effective concentration for Retinoid X receptor alpha activity in CV-1 cells; Partial agonist; format: functional, cell-based; in short: as §1

For `CN1Cc2oc(/C=C/C(=O)O)cc2C(c2ccc3c(c2)C(C)(C)CCC3(C)C)C1` (centres undefined), which EC50 [1] is on record?
Its EC50 is 70 nM.

And the Ki [2]?
The Ki was over 1000 nM.

And the Ki [3]?
The Ki was 79 nM.

What does the source list for `CC(=CC(=O)O)c1cc2c(o1)CCCC2c1ccc2c(c1)C(C)(C)CCC2(C)C` (centres undefined)?
EC50 [1]: 60 nM; EC50 [4]: > 10000 nM; Ki [2]: > 1000 nM; Ki [3]: 63 nM

With `O=C1NC(=O)/C(=C/c2ccc(-c3cccc(Br)c3)o2)S1` as the molecule, how does the Ki [3] read?
Its Ki is 1500 nM.

Which EC50 [4] does the source give for `COc1cc2c(cc1C1CCCc3oc(/C=C/C(=O)O)cc31)C(C)(C)CCC2(C)C` (centres undefined) here?
The EC50 was over 10000 nM.

And the Ki [2]?
Its Ki is over 1000 nM.

What about the Ki [3] of the same molecule?
Its Ki is 20 nM.

What about the EC50 [5] of the same molecule?
Its EC50 is 48 nM.

Which EC50 [1] does the source give for `CC1(C)CCC(C)(C)c2cc(C3CCCc4oc(/C=C5/SC(=O)NC5=O)cc43)ccc21` (centres undefined) here?
Its EC50 is 4 nM.

And the EC50 [4]?
Its EC50 is over 10000 nM.

And the Ki [2]?
The Ki was over 1000 nM.

What about the Ki [3] of the same molecule?
The Ki was 20 nM.

`Cc1cc2c(cc1C1CCCc3oc(/C=C/C(=O)O)cc31)C(C)(C)CCC2(C)C` (centres undefined) was tested. Which EC50 [1] did it give?
Its EC50 is 29 nM.

What about the EC50 [4] of the same molecule?
Its EC50 is over 10000 nM.

And the Ki [2]?
The Ki was over 1000 nM.

What about the Ki [3] of the same molecule?
Its Ki is 40 nM.

With `CC1(C)CCC(C)(C)c2cc(C3CCCc4oc(C(=O)O)cc43)ccc21` (centres undefined) as the molecule, how does the EC50 [1] read?
Its EC50 is over 10000 nM.

And the Ki [2]?
The Ki was over 1000 nM.

And the Ki [3]?
Its Ki is over 3000 nM.

What does the source list for `CC1(C)CCC(C)(C)c2cc(C3CCCc4sc(CCC(=O)O)cc43)ccc21` (centres undefined)?
EC50 [1]: 97 nM; EC50 [4]: > 10000 nM; Ki [2]: > 1000 nM; Ki [3]: 200 nM

How did the Ki [2] turn out when `CC1(C)CCC(C)(C)c2cc(-c3ccc(/C=C/C(=O)O)o3)ccc21` was run?
Its Ki is 93 nM.

And the Ki [3]?
Its Ki is over 1000 nM.
